Measured values from ChEMBL document CHEMBL4732262, “Identification of two novel thiophene analogues as inducers of autophagy mediated cell death in breast cancer cells” (Bioorg Med Chem, 2021).
The source made the active and inactive calls. The calls are words filed in the database; no cut-off is given here.

Tests used:
MCF7 [1] = experiment: Induction of apoptosis in human MCF7 cells assessed as early apoptotic cells at 2.5 uM after 24 hrs by annexin V-FITC/Propidium iodide staining based flow cytometric analysis (reference value: 3.94%); assay type: functional
MCF7 [2] = experiment: Induction of apoptosis in human MCF7 cells assessed as necrotic cells at 2.5 uM after 24 hrs by annexin V-FITC/Propidium iodide staining based flow cytometric analysis (reference value: 1.22%); assay type: functional
MDA-MB-231 [3] = experiment: Induction of apoptosis in human MDA-MB-231 cells assessed as late apoptotic cells at 2.5 uM after 24 hrs by annexin V-FITC/Propidium iodide staining based flow cytometric analysis (reference value: 0.08%); assay type: functional
MCF7 [4] = experiment: Induction of apoptosis in human MCF7 cells assessed as increase in cell death at 2.5 uM after 24 hrs by EtBr/AO staining based fluorescence microscopic method; assay type: functional
How it was run: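 ~5 × 10^4 MCF7 cells on coverslips given 2.5 µM for 24 h, then PBS-washed and stained with 1:1 ethidium bromide/acridine orange (0.4 mg/ml each). Viewed by fluorescence microscopy, excitation 480 nm with a 515–530 nm barrier filter. Apoptotic, necrotic and viable cells scored from 200 cells per sample.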

MCF7 [5] = experiment: Induction of apoptosis in human MCF7 cells assessed as increase in cell death at 2.5 uM after 24 hrs by EtBr/AO staining based fluorescence microscopic method relative to tanshinone-2A; assay type: functional
How it was run: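 MCF7 cells (~5 × 10^4 per well, on coverslips) were left untreated (DMSO control) or treated at 2.5 µM for 24 h. Cells were PBS-washed, stained with 1:1 EtBr/AO (0.4 mg/ml each), washed and mounted, then viewed by fluorescence microscopy (480 nm excitation, 515-530 nm barrier filter). 200 cells per sample were scored apoptotic, necrotic or viable; percentages were taken relative to live cells.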

MCF7 [6] = experiment: Induction of apoptosis in human MCF7 cells at 2.5 uM after 24 hrs by annexin V-FITC/Propidium iodide staining based flow cytometric analysis relative to tanshinone-1; assay type: functional
MDA-MB-231 [7] = experiment: Induction of apoptosis in human MDA-MB-231 cells at 2.5 uM after 24 hrs by annexin V-FITC/Propidium iodide staining based flow cytometric analysis relative to tanshinone-2A; assay type: functional
MCF7 [8] = experiment: Induction of apoptosis in human MCF7 cells assessed as increase in cleaved PARP level at 2.5 uM after r24 hrs by Western blot analysis; assay type: functional, cell-based; settings: time 24.0 hrs
How it was run: (§1)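 MCF7 or MDA-MB-231 cells given 2.5 µM or DMSO for 24 h, then lysed in RIPA buffer. Immunoblots probed overnight at 4 °C, followed by infrared-labelled secondary antibody for 1 h at 37 °C. Bands imaged and quantified densitometrically, with GAPDH as loading control. Representative of two independent experiments.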

MCF7 [9] = experiment: Induction of apoptosis in human MCF7 cells assessed as change in Bax protein expression at 2.5 uM after 24 hrs by Western blot analysis; assay type: functional, cell-based; how it was run: as §1
MCF7 [10] = experiment: Induction of apoptosis in human MCF7 cells assessed as change in Bak1 protein expression at 2.5 uM after 24 hrs by Western blot analysis; assay type: functional, cell-based; how it was run: as §1
MCF7 [11] = experiment: Induction of autophagy in human MCF7 cells assessed as increase in Bcl2L11 mRNA expression at 2.5 uM after 24 hrs by RT-PCR analysis; assay type: functional, cell-based
How it was run: (§2)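 MCF7 cells given 2.5 µM or DMSO for 24 h. Total RNA extracted with TRIzol and reverse-transcribed, then SYBR Green qPCR across 34 autophagy-regulatory genes (95 °C 10 min; 40 cycles of 95 °C 15 s and 60 °C 1 min). Relative expression by 2^-ΔΔCt against housekeeping genes and DMSO control, shown as log2. Two independent experiments.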

MCF7 [12] = experiment: Induction of autophagy in human MCF7 cells assessed as increase in ATG16L1 mRNA expression at 2.5 uM after 24 hrs by RT-PCR analysis; assay type: functional, cell-based; how it was run: as §2
MCF7 [13] = experiment: Induction of autophagy in human MCF7 cells assessed as increase in ATG16L2 mRNA expression at 2.5 uM after 24 hrs by RT-PCR analysis; assay type: functional, cell-based; how it was run: as §2
MCF7 [14] = experiment: Induction of autophagy in human MCF7 cells assessed as increase in GABARAPL2 mRNA expression at 2.5 uM after 24 hrs by RT-PCR analysis; assay type: functional, cell-based; how it was run: as §2
MCF7 [15] = experiment: Induction of autophagy in human MCF7 cells assessed as increase in GADD34 mRNA expression at 2.5 uM after 24 hrs by RT-PCR analysis; assay type: functional, cell-based
MCF7 [16] = experiment: Induction of autophagy in human MCF7 cells assessed as increase in IRE1 mRNA expression at 2.5 uM after 24 hrs by PCR microarray analysis; assay type: functional, cell-based
How it was run: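 MCF7 cells given 2.5 µM or DMSO for 24 h. cDNA run on an Unfolded Protein Response RT2 Profiler PCR array. Changes computed by 2^-ΔΔCt (log2) against control, normalised to the mean of ACTB, B2M, GAPDH, HPRT1 and RPLPO.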

MCF7 [17] = experiment: Induction of autophagy in human MCF7 cells assessed as increase in ATF4 protein expression at 2.5 uM after 24 hrs by Western blot analysis; assay type: functional, cell-based; how it was run: as §1
MCF7 [18] = experiment: Induction of autophagy in human MCF7 cells assessed as increase in CHOP protein expression at 2.5 uM after 24 hrs by Western blot analysis; assay type: functional, cell-based; how it was run: as §1
MCF7 [19] = experiment: Induction of autophagy in human MCF7 cells assessed as increase in LC3-2 conversion level after 24 hrs by Western blot analysis; assay type: functional, cell-based; settings: dose 1.25-5 µM
How it was run: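 MCF7 cells exposed for 24 h to 0, 1.25, 2.5 or 5 µM. Western blot with GAPDH as loading control. LC3-II/I ratio obtained by densitometry. At least two independent experiments.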

MCF7 [20] = experiment: Induction of autophagy in human MCF7 cells assessed as increase in p62 degradation level after 24 hrs by Western blot analysis; assay type: functional, cell-based; settings: dose 1.25-5 µM
How it was run: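 Dose series in MCF7 cells (~5 × 10^6): 0, 1.25, 2.5 and 5 µM compound for 24 h, DMSO control. Lysates immunoblotted for p62 and LC3, GAPDH loading control, with infrared densitometry. At least two independent experiments.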

MCF7 [21] = experiment: Induction of autophagy in human MCF7 cells assessed as increase in LC3-2 conversion level at 2.5 uM after 24 hrs in presence of chloroquine by Western blot analysis; assay type: functional, cell-based
How it was run: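 MCF7 cells given 2.5 µM alone or combined with 50 µM chloroquine for 24 h. Western blot for cleaved PARP, p62 and LC3, with GAPDH as loading control. LC3-II/I ratio by densitometry. At least two independent experiments.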

MCF7 [22] = experiment: Induction of autophagy in human MCF7 cells expressing GFP-LC3 assessed as distinct puncta pattern at 2.5 uM after 24 hrs by live-cell confocal microscopic analysis; assay type: functional, cell-based
How it was run: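 MCF7 cells (~1 × 10^6) at 70% confluency on glass-bottom dishes were transiently transfected with GFP-LC3 (Lipofectamine 3000). 24 h later they received 2.5 µM compound or DMSO for another 24 h. Nuclei were stained with Hoechst 33342 and lysosomes with LysoTracker Red DND-99, then imaged by live-cell confocal microscopy. LC3 puncta were counted in at least 10 cells from 3 fields. Two independent experiments.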

MCF7 [23] = experiment: Induction of autophagy in human MCF7 cells assessed as LC3-2 to LC3-1 protein ratio at 5 uM after 24 hrs by Western blot analysis (reference value: 0.22 to 0.8); assay type: functional

SMILES	Activity (MCF7 [1]) [%]	Activity (MCF7 [2]) [%]	Activity (MDA-MB-231 [3]) [%]	Activity (MCF7 [4])	fold change (FC) (MCF7 [5])	fold change (FC) (MCF7 [6])	fold change (FC) (MDA-MB-231 [7])	Activity (MCF7 [8])	Activity (MCF7 [9])	Activity (MCF7 [10])	Activity (MCF7 [11])	Activity (MCF7 [12])	Activity (MCF7 [13])	Activity (MCF7 [14])	Activity (MCF7 [15])	Activity (MCF7 [16])	Activity (MCF7 [17])	Activity (MCF7 [18])	Activity (MCF7 [19])	Activity (MCF7 [20])	also measured
O=C1C(=O)c2ccsc2-c2ccccc21	17.9	37.7	10.9	Active	2	>=2	>=2	Active	inactive	inactive	Active	Active	Active	Active	Active	Active	Active	Active	Dose-dependent effect	Dose-dependent effect	Activity (MCF7 [21]): inactive; Activity (MCF7 [22]): Active; Ratio (MCF7 [23]): 34.1
O=C1C(=O)c2sccc2-c2ccccc21	31.4	22.2	14.9	Active	2	>=2	>=2	Active	inactive	inactive	Active	Active	Active	Active	Active	Active	Active	Active	Dose-dependent effect	Dose-dependent effect	Activity (MCF7 [21]): inactive; Activity (MCF7 [22]): Active; Ratio (MCF7 [23]): 11.4
